ChEMBL document CHEMBL4699510, “Discovery of a series of ester-substituted NLRP3 inflammasome inhibitors” (Bioorg Med Chem Lett, 2020)

Columns and labels:
[1] = target: NACHT, LRR and PYD domains-containing protein 3 (Homo sapiens, UniProt Q96P20); experiment: Inhibition of NLRP3 in human PBMC cells assessed as inhibition of LPS and ATP-induced IL-1beta production; format: cell-based
[2] = Inhibition of TNFalpha production in human PBMC
[3] = Inhibition of IL-6 production in human PBMC
[4] = Effective permeability of compound by PAMPA; format: ADME; details: read-out: Peff
[5] = Stability in human blood assessed as compound remaining measured after 1 hr; format: ADME, tissue-based; details: read-out: Stabilty
Outline: (§1)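 Compound incubated in whole blood (human or mouse) at 37° C for one hour; stability expressed as percentage of compound remaining.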

[6] = Stability in mouse blood assessed as compound remaining measured after 1 hr; format: ADME, tissue-based; details: read-out: Stabilty; outline: as §1

Sequence of NACHT, LRR and PYD domains-containing protein 3 (Q96P20 whole entry, the tested form may be a part): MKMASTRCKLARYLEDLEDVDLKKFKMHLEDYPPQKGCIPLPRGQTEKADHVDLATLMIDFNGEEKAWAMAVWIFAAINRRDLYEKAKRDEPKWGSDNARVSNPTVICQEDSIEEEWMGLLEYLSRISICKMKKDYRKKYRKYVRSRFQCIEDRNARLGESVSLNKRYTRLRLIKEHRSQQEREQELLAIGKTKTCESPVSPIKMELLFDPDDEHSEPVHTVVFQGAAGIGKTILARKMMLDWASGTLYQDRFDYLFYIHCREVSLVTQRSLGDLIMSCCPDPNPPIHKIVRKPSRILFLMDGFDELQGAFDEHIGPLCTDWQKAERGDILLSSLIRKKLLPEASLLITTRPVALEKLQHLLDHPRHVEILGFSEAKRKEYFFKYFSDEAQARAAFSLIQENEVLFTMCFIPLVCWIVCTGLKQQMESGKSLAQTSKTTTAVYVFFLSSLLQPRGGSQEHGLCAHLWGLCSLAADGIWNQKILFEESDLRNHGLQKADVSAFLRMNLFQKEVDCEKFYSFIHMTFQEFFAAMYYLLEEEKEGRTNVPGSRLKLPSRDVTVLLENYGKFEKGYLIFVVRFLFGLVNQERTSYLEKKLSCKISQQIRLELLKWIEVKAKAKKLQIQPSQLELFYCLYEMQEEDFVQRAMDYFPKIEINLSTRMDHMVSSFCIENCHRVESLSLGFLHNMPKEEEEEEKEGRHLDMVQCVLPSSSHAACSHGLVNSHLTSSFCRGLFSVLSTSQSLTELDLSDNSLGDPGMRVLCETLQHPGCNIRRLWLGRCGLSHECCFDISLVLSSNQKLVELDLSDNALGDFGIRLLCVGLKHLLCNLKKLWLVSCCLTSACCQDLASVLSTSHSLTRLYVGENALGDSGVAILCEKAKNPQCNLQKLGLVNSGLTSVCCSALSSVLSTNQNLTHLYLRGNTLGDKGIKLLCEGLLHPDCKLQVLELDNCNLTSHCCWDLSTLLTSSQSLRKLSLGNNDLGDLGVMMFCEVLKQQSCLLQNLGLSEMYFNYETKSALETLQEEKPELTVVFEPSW

Row | SMILES | IC50 [1] | other results
1 | CCOC(=O)CNC(=O)NC12CC3CC(CC(C3)C1)C2 | > 20 µM | –
2 | COC(=O)[C@@H](Cc1ccncc1)NC(=O)Nc1c2c(cc3c1CCC3)CCC2 | > 20 µM | –
3 | CCOC(=O)CNC(=O)NC(c1ccccc1)c1ccccc1 | > 20 µM | –
4 | Cc1nnc(CNC(=O)Nc2c3c(cc4c2CCC4)CCC3)o1 | > 20 µM | –
5 | O=C(CNS(=O)(=O)c1ccccc1)Nc1c2c(cc3c1CCC3)CCC2 | > 20 µM | –
6 | O=C(O)CC(=O)Nc1c2c(cc3c1CCC3)CCC2 | > 20 µM | –
7 | COC(=O)CNC(=O)Nc1c(C(C)C)cccc1C(C)C | > 20 µM | –
8 | COC(=O)CC(=O)Nc1c2c(cc3c1CCC3)CCC2 | > 20 µM | –
9 | COC(=O)C(C)(C)NC(=O)Nc1c2c(cc3c1CCC3)CCC2 | > 20 µM | –
10 | CC(C)(O)c1coc(S(=O)(=O)[N-]C(=O)Nc2c3c(cc4c2CCC4)CCC3)c1.[Na+] | – | IC50 [2]: > 40 µM; IC50 [3]: > 40 µM; Papp [4]: < 0.0003 ×10⁻⁶ cm/s
11 | CNC(=O)CNC(=O)Nc1c2c(cc3c1CCC3)CCC2 | > 20 µM | –
12 | Cc1nc(CNC(=O)Nc2c3c(cc4c2CCC4)CCC3)no1 | > 20 µM | –
13 | O=C(CS(=O)(=O)Nc1ccccc1)Nc1c2c(cc3c1CCC3)CCC2 | > 20 µM | –
14 | COC(=O)C(CCc1ccccc1)NC(=O)Nc1c2c(cc3c1CCC3)CCC2 (stereo not drawn) | > 20 µM | –
15 | CCOC(=O)CNC(=O)Nc1c(C)cccc1C | > 20 µM | –
16 | CCOC(=O)CNC(=O)Nc1c2c(cc3c1CCC3)CCCC2 | > 20 µM | –
17 | CC(C)(C)OC(=O)CNC(=O)Nc1c2c(cc3c1CCC3)CCC2 | > 20 µM | –
18 | CCOC(=O)[C@@H](Cc1ncccn1)NC(=O)Nc1c2c(cc3c1CCC3)CCC2 | – | IC50 [2]: 2.7 µM; IC50 [3]: 4.3 µM; Papp [4]: 8.2 ×10⁻⁶ cm/s; remaining at 1 h [5]: 92.4%; remaining at 1 h [6]: 0%
19 | CCOC(=O)CNC(=O)Nc1c2c(nc3c1CCC3)CCC2 | > 20 µM | –
20 | CN(C)C(=O)CNC(=O)Nc1c2c(cc3c1CCC3)CCC2 | > 20 µM | –
21 | O=C(O)CNC(=O)Nc1c2c(cc3c1CCC3)CCC2 | > 20 µM | –
22 | CC(C)(O)c1coc(S(=O)(=O)NC(=O)Nc2cccc3c2CCC3)c1 | > 20 µM | –
23 | CCOC(=O)[C@@H](Cc1cnccn1)NC(=O)Nc1c2c(cc3c1CCC3)CCC2 | – | Papp [4]: 13.9 ×10⁻⁶ cm/s; remaining at 1 h [5]: 79.2%; remaining at 1 h [6]: 0%
24 | CCOC(=O)CNC(=O)Nc1c2c(c(Cl)c3c1CCC3)CCC2 | > 20 µM | –
25 | CC(C)(O)c1coc(S(=O)(=O)NC(=O)Nc2ccccc2)c1 | > 20 µM | –
